Measurements taken from ChEMBL document CHEMBL1134792, “Antimitotic antitumor agents: synthesis, structure-activity relationships, and biological characterization of N-aryl-N'-(2-chloroethyl)ureas as new selective alkylating agents” (J Med Chem, 2001).
The source made the active and inactive calls. The calls are words filed in the database; no cut-off is given here.

Assays:
[1] = system: K562; test: Dose required to inhibit cell growth was determined against K562 cell line of chronic myelogenous leukemia; assay type: functional, cell-based; details: Homo sapiens
Outline: (§1)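 Alamar Blue growth assay. (1–5) × 10^3 cells per well preincubated 24 h, then exposed to increasing drug concentrations for 72 h at 37 °C. Medium replaced with PBS containing 20% Alamar Blue, fluorescence read at 485/590 nm. IC50 is the dose inhibiting growth by 50%.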

[2] = system: P388; test: Dose required to inhibit cell growth was determined against P388D1 cell line of murine lymphocytotic leukemia; NA= Not active represents IC50 >400 uM; assay type: functional, cell-based; details: Mus musculus
Outline: (§2)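 Alamar Blue growth-inhibition assay. Cells ((1–5) × 10³ per well) were preincubated for 24 h, then exposed to increasing drug concentrations for 72 h at 37 °C. Alamar Blue (20%) was added and fluorescence read at ex 485 / em 590 nm. IC50 is the dose inhibiting growth by 50%. Means of ≥3 independent determinations.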

[3] = system: CHO; test: Dose required to inhibit cell growth was determined against CHO cell line; assay type: functional, cell-based; details: Cricetulus griseus; outline: as §1
[4] = system: MDA-MB-231; test: Dose required to inhibit cell growth was determined against MDA-MB-231 cell line of human non-hormone dependent breast carcinoma; NA= Not active represents IC50 >400 uM; assay type: functional, cell-based; outline: as §2
[5] = system: LoVo; test: Dose required to inhibit cell growth was determined against LoVo cell line of human adenocarcinoma; NA= Not active represents IC50 >400 uM; assay type: functional, cell-based; outline: as §2
[6] = system: HT-29; test: Dose required to inhibit cell growth was determined against HT-29 cell line of human adenocarcinoma; NA= Not active represents IC50 >400 uM; assay type: functional, cell-based; outline: as §2
[7] = system: L1210; test: Dose required to inhibit cell growth was determined against L1210 cell line of murine lymphocytotic leukemia; assay type: functional, cell-based; details: Mus musculus; outline: as §1
[8] = system: HT-29; test: Dose required to inhibit cell growth was determined against HT-29 cell line of human adenocarcinoma; assay type: functional, cell-based; outline: as §1
[9] = system: K562; test: Dose required to inhibit cell growth was determined against K562 cell line of chronic myelogenous leukemia; Not active represents IC50 >400 uM; assay type: functional, cell-based; details: Homo sapiens; outline: as §2
[10] = system: MDA-MB-231; test: Dose required to inhibit cell growth was determined against MDA-MB-231 cell line of human non-hormone dependent breast carcinoma; Not active represents IC50 >400 uM; assay type: functional, cell-based; outline: as §2
[11] = system: CHO; test: Dose required to inhibit cell growth was determined against CHO cell line; Not active represents IC50 >400 uM; assay type: functional, cell-based; details: Cricetulus griseus; outline: as §2
[12] = system: LoVo; test: Dose to inhibit cell growth determined against LoVo cell line of human adenocarcinoma; assay type: functional, cell-based; outline: as §1
[13] = system: MDA-MB-231; test: DNA damages caused in MDA-MB-231 cells after 2 hr compound exposure to 400 uM concentration; assay type: functional, Homo sapiens
Outline: (§3)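 Growing MDA-MB-231 cells held 2 h at 37 °C in medium with or without 400 μM compound. Cells washed in cold PBS and lysed in Tris/SDS/EDTA/deferoxamine/proteinase K buffer. DNA isolated by salting out, then 3'-end labeled by T4 DNA polymerase nucleotide exchange. Incorporated radioactivity measured by dot filtration, expressed as dCps exchanged/ng DNA. Means ± SD, ≥3 determinations.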

[14] = Glutathione activity was measured after incubation with a conc. of 500 uM
Outline: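 Cell-free thiol assay. GSH 500 µM with 1 mM EDTA and 500 µM drug (from 2% ethanol solution) in 0.1 M phosphate buffer pH 7.4, 60 min at room temperature. DTNB (0.133 mM) was then added and A412 read. Reported as % of no-drug control, in triplicate.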

[15] = molecular target: T1, Glutathione reductase, mitochondrial (Homo sapiens) (UniProt P00390); test: Glutathione reductase activity was measured after incubation with a conc. of 500 uM; assay type: functional
T1 sequence (whole entry): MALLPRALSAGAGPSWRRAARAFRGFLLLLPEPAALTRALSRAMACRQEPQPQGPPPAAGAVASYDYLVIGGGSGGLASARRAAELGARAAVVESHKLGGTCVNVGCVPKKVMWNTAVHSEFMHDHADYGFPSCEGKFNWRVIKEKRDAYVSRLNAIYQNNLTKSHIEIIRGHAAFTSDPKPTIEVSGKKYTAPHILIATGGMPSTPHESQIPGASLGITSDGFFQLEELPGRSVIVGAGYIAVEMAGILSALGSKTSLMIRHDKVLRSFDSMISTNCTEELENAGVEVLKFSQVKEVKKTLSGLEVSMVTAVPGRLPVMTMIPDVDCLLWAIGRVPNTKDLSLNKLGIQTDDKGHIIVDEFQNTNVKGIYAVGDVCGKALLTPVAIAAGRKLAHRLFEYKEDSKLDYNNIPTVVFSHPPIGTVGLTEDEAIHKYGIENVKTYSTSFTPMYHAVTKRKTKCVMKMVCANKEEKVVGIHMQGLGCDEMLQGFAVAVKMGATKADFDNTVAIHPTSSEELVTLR
Outline: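 Purified glutathione reductase (0.016 U/mL) with 100 µM NADPH, 1 mM EDTA, 1 mg/mL BSA and 500 µM drug (from 2% ethanol solution) in 0.1 M phosphate pH 7.4, preincubated 60 min at 30 °C. GSSG was then added for 60 min at 30 °C. Activity is the […] over 3 min, as % of no-drug control, in triplicate.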

[16] = system: MDA-MB-231; test: Beta tubulin alkylation activity in MDA-MB-231 cells; assay type: functional, Homo sapiens; set-up: concentration or dose not given beside the values
Outline: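 MDA-MB-231 cells (~5 × 10^6), exponentially growing, exposed to 30 μM compound for 24 h at 37 °C. Lysed in Laemmli buffer, run on 10% SDS-PAGE, immunoblotted with anti-β-tubulin (TUB 2.1, 1:500) and peroxidase anti-mouse secondary, ECL detection. Normal and alkylated band densities integrated to give % alkylated β-tubulin. Representative of three experiments.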

[17] = system: P388; test: Dose required to inhibit cell growth was determined against P388D1 cell line of murine lymphocytotic leukemia; assay type: functional, cell-based; details: Mus musculus; outline: as §1
[18] = Alkylating activity by using 4-(4-nitrobenzyl)-pyridine(NBP) colorimetric assay
Outline: (§4)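 NBP colorimetric assay. Drug at 400 nmol/mL in ethanol was mixed with 10% NBP in ethanol and 50 mM sodium acetate pH 4.3, then heated at 80 °C for 60, 90, 120 or 150 min. Samples were chilled and basified with KOH/ethanol, and A570 was read against a drug-free blank. The alkylation rate (A570/min) is the slope of a linear regression of absorbance vs time. Mean ± SD of ≥3 independent experiments.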

[19] = system: MDA-MB-231; test: Dose required to inhibit cell growth was determined against MDA-MB-231 cell line of human non-hormone dependent breast carcinoma; assay type: functional, cell-based; outline: as §1
[20] = Alkylating activity by using 4-(4-nitrobenzyl)-pyridine (NBP) colorimetric assay; outline: as §4
[21] = system: MDA-MB-231; test: DNA damages caused in MDA-MB-231 cells after 2 hr exposure to a concentration of 400 uM; assay type: functional, Homo sapiens; outline: as §3
[22] = system: HT-29; test: Dose required to inhibit cell growth was determined against HT-29 cell line of human adenocarcinoma; Not active represents IC50 >400 uM; assay type: functional, cell-based; outline: as §2
[23] = system: CHO; test: Dose required to inhibit cell growth was determined against CHO cell line; NA= Not active represents IC50 >400 uM; assay type: functional, cell-based; details: Cricetulus griseus; outline: as §2

SMILES	IC50 [1] [µM]	IC50 [3] [µM]	IC50 [7] [µM]	IC50 [8] [µM]	IC50 [12] [µM]	Activity [14] [%]	Activity [15] [%]	Activity [16] [%]	IC50 [17] [µM]	Activity [18] [A570 min-1]	IC50 [19] [µM]	other results
O=C(NCCCl)Nc1cccc2c1CCCC2	76	56	55									NA [2]: inactive; NA [4]: inactive; NA [5]: inactive; NA [6]: inactive
CNC(=O)Nc1ccc(C(C)(C)C)cc1			80	196								NA [9]: inactive; NA [10]: inactive; NA [11]: inactive
CCCCCCc1ccc(NC(=O)NCCCl)cc1	7.1	15	5	12	6.1	100	99	34	8.2	3.1	15	DNA damage [13]: 2.32 10e7 exchanged dCps (ng of DNA)
CCC(C)c1ccc(NC(=O)NCCCl)cc1 (stereo not given)	1.3	4	1.3	3.6	2.2	100	100	76	2.4	3.1	3.1	
CCCCCc1ccc(NC(=O)NCCCl)cc1	6.1	13	5.4	12	5.2	100	99	40	7.3	2.9	12	DNA damage [13]: 1.93 10e7 exchanged dCps (ng of DNA)
O=C(O)CCCc1ccc(N(CCCl)CCCl)cc1 [CHLORAMBUCIL]	11	30	3	> 100	9				7		80	Activity [20]: 39 A570 min-1; DNA damage [21]: 12.7 10e7 exchanged dCps (ng of DNA)
O=C(NCCCl)Nc1ccc2ccccc2c1	3	7.2	3	5.5	6.2			47	5.3		6.1	DNA damage [21]: 1.89 10e7 exchanged dCps (ng of DNA)
CNC(=O)Nc1ccc(C(C)C)cc1	198		135									NA [22]: inactive; NA [10]: inactive; NA [11]: inactive
O=C(NCCCl)Nc1ccc(I)cc1	2.1	4.8	3.8	3.9	5.4	100	98	44	5.4		5.7	DNA damage [13]: 2.66 10e7 exchanged dCps (ng of DNA); Activity [20]: 3.1 A570 min-1
O=NN(CCCl)C(=O)NCCCl [CARMUSTINE]	9	8.2	4.5	17		50	20		5.9		7.4	DNA damage [21]: 19.9 10e7 exchanged dCps (ng of DNA)
CCNC(=O)Nc1ccc(C(C)C)cc1	142		35									NA [22]: inactive; NA [10]: inactive; NA [11]: inactive
Cc1cc(C)nc(NC(=O)NCCCl)c1	113		144								50	NA [2]: inactive; NA [5]: inactive; NA [23]: inactive
CC(C)c1ccc(NC(=O)NCCCl)cc1	1.3	3.2	1.2	5	1	100	100	65	2.1	3	2.5	
CC(C)(C)c1ccc(NC(=O)NCCCl)cc1	3.5	6.3	3	9.1	4.1	100	100	44	5.2	3.1	6.2	DNA damage [13]: 2.22 10e7 exchanged dCps (ng of DNA)
CCC(C)c1ccc(NC(=O)NC)cc1 (stereo not given)	142		62									NA [22]: inactive; NA [10]: inactive; NA [11]: inactive
